Source: PubChem BioAssay
This is one part of a sample in which hits are shown more often than they occur.
INS promoter act: TRM-6 insulin promoter activation; TRM-6 cells, insulin promoter eGFP reporter, imaging; plate-scaled: unstimulated 0, stimulated control 100; activation, % at 2 µM; 130,000 compounds, 0.81% hits;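 active means activation at 2 µM above a set limit, confirmed on inspection of the cell images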;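 further: share of cells whose green reporter signal exceeds an intensity cutoff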
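System: human fetal islet-derived TRM-6 cells with tamoxifen-inducible insulin promoter–eGFP reporter; input: seeding density of 1,000 cells per well; buffer or medium: Low-glucose (5.5 mM) medium with tamoxifen; incubation: compound exposure 48 h, 37 °C; measured by: high-content imaging of fixed cells with Hoechst nuclear stain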
An asterisk follows results filed as active.

SMILES | INS promoter act
N/C(=N\OC(=O)Oc1ccccc1)c1ccc(Br)cc1 | 492.9*
COc1ccc(C)cc1NC(=O)C(=O)NNC(=O)COc1ccc(Cl)cc1 | 0.0
CCNC(=S)N(Cc1ccc2c(c1)OCO2)C1CC(=O)N(c2ccc(F)cc2)C1=O (centres undefined) | -7.7
Cc1ccc(SC(C)C(=O)Nc2ncn[nH]2)cc1 (centres undefined) | 7.7
CCN1/C(=C/c2ccc3cc(C)ccc3[n+]2C)Sc2ccc3sccc3c21 | 376.2*
CCCn1c(CN2CCCCC2CC)nc2c1c(=O)n(C)c(=O)n2C (centres undefined) | 600.0*
CCOC(=O)N1CCN(C(=O)CSc2ccc(-c3ccncc3)nn2)CC1 | -75.0
c1ccc(Oc2ccc(-c3ccnc4nc(N5CCOCC5)nn34)cc2)cc1 | -2.9
CC(=O)c1cccc(N(CC(=O)Nc2ccc(F)cc2)S(C)(=O)=O)c1 | 2.6
O=C(Cc1ccc(Br)cc1)N1CCN(c2ccccc2)CC1 | 466.7*
CCOc1ccc2c(c1)/C(=C(\C(Cl)=C(Cl)Cl)[N+](=O)[O-])N2 | 376.5*
COc1ccc(OC)c(S(=O)(=O)Nc2ccc(O)c3ccccc23)c1 | 450.0*
CCNc1nc(NCC)nc(N(C)N)n1 | -3.8
Cc1ccc(S(=O)(=O)/N=C(\CCl)N2CCOCC2)cc1 | 128.6
CCOC(=O)c1ccc(NC(=O)Nc2ccc3c(c2)OCCO3)cc1 | -2.8
Cc1c(Cl)c([N+](=O)[O-])nn1CC(=O)NC12CC3CC(CC(C3)C1)C2 | 4.2
Cc1cccc(NC(=O)C(=O)NCc2ccc3c(c2)OCO3)c1C | -4.8
COc1ccccc1CC(=O)Nc1cccc2c1CCCC2 | 7.7
CC(C)N1C(=O)CCC1C(=O)NCc1cccs1 (centres undefined) | 0.0
O=C(NCCc1nc(-c2ccccc2)cs1)c1ccc(Br)cc1 | 3.8
Cc1cc(C)c(NC(=O)CSc2nnc(-c3ccncc3)n2Cc2ccco2)c(Cl)c1 | -3.2
O=C(NC1CCCCC1)C(c1cc2c(cc1[N+](=O)[O-])OCO2)N1CCCCC1 (centres undefined) | 0.0
CCc1ccc(OCC(=O)NC(NC(=S)Nc2ccc(Cl)cc2)C(Cl)(Cl)Cl)cc1 (centres undefined) | -7.4
CCOC(=O)/C(=C\c1cccc(O)c1)c1nc2sc(C)c(C)c2c(=O)[nH]1 | 0.0
COc1ccc(C(=O)NCCN2CCOCC2)cc1OC | -78.6
SMILES | INS promoter act
CCN1CCCC1CN(Cc1cc2ccc(C)cc2[nH]c1=O)C(=S)Nc1ccc(F)cc1 (centres undefined) | 146.2
CC(C)(C)c1nc2ccccc2[nH]1 | -79.7
COc1ccc(N(CC(=O)N2CCN(Cc3ccc4c(c3)OCO4)CC2)S(C)(=O)=O)cc1OC | 90.9
C=CCSc1nnc(NC(=O)CSc2ccccn2)s1 | 425.0*
COc1ccc(NC(=O)CSc2nnc(-c3ccncc3)n2C)cc1 | 0.0
O=C(NCc1cccnc1)c1ccc(NC(=O)c2ccco2)cc1 | -79.0
Cn1c(N)c(C(=O)COC(=O)c2ccc(Cl)nc2)c(=O)n(C)c1=O | -7.1
CCOc1ccc(CCNC(=O)C(CCC(N)=O)NC(=O)OCc2ccccc2)cc1OCC (centres undefined) | 228.6*
Cc1ccc(NC(=O)c2cc(S(=O)(=O)c3ccccc3)ccc2Cl)cc1 | -5.7
Cn1nnnc1SCC(=O)NCc1ccccc1 | -92.9
O=C(C1CCCN(c2ncccn2)C1)N1CCc2ccccc21 (centres undefined) | 3.3
COc1ccc(N(Cc2cc3cc(OC)ccc3[nH]c2=O)C(=O)c2cccnc2)cc1 | 0.0
O=C(Nc1ccc(Cl)cc1C(=O)Nc1ccc(Br)cn1)c1ccco1 | 600.0*
CCOC(=O)CC1C(=O)NCCN1Cc1ccc(OC)c(OC)c1 (centres undefined) | 154.5
Cc1ccc2sc(C)[n+](CCC(C)S(=O)(=O)[O-])c2c1 (centres undefined) | -3.4
COc1cc(C(=O)Nc2c(C)cc(C)cc2C)c([N+](=O)[O-])cc1OC | -7.1
CCCCN1C(=O)C2(NNc3ccccc3O2)c2ccccc21 (centres undefined) | 170.0*
NS(=O)(=O)c1ccc(NC(=S)N2CCN(c3ccccc3Cl)CC2)cc1 | -4.6
Cc1cc(NC(=O)c2cc3n(n2)C(C(F)(F)F)CC(c2ccco2)N3)n(-c2ccccc2)n1 (centres undefined) | 229.7
Nn1c(SCC(=O)NC(=O)NCc2ccco2)nnc1-c1ccc(OC(F)F)cc1 | 1.8
Cn1c(SCCOc2ccccc2Cl)nnc1-c1ccncc1 | 538.5*
CC1(C)C(=O)N(OCc2ccccc2)C(C)(C)C(=O)N1OCc1ccccc1 | -4.3
CC1CCN(C(=O)COc2cccc3c2CCN(Cc2ccccc2)C3=O)CC1 | 7.7
CC(=O)Nc1ccccc1C(=O)N1CCN(Cc2ccccc2)CC1 | 0.0
CCNc1nc(NCC)n2c(SC(C(=O)Nc3cc(Cl)cc(Cl)c3)c3ccccc3)nnc2n1 (centres undefined) | -3.2
SMILES | INS promoter act
O=C(CSCc1ccccc1)N/N=C/c1cc2c(cc1Br)OCO2 | 0.0
S=C(Nc1ccc(Cl)c(Cl)c1)NC1CCCCC1 | 9.1
COC(=O)Cc1ccc(O)c(N)c1 | -5.6
CCCc1c2ccccc2nc2ccccc12 | -84.6
CCOC(=O)/C(C#N)=C1/C=CN(Cc2ccccc2)C=N1 | -6.1
O=C(Cc1ccc(-c2ccccc2)cc1)NNC(=S)NCc1ccco1 | 0.0
O/N=C/c1ccccc1Oc1ccccc1 | 3.3
Cc1cc(SCC(=O)N(C)C2CCS(=O)(=O)C2)nc2c(C)cccc12 (centres undefined) | -4.8
O=C(CSc1ccc(-c2ccccn2)nn1)NCc1ccccc1 | -8.3
CCN(CC)c1ccc(/C=N/NC(=O)CCC(=O)NCc2ccccc2)c(O)c1 | 183.3
CC(Sc1nc(NCc2ccccc2)nc(N2CCOCC2)n1)C(=O)Nc1ccccc1 (centres undefined) | 7.7
COCCn1c(C)cc(C(=O)CN2CCCCC2)c1C | 7.1
COC(=O)c1[nH]c2cc(C)ccc2c1NC(=O)CN1CCCc2ccccc21 | 190.9*
COc1ccc(CNC(=O)Cc2nn(C)c(=O)c3ccccc23)cc1 | 2.6
COc1cccc(-n2c(SCC(N)=O)nnc2-c2ccncc2)c1 | -90.9
Cc1c(C(=O)Nc2ccc(-c3nnc4n3CCCCC4)cc2)oc2ccc(Br)cc12 | -6.7
CN(C)c1ccc(CNn2cnnc2SCc2ccc(F)cc2)cc1 | -6.1
O=C1OC(c2ccc(F)cc2)=C/C1=C\c1ccc([N+](=O)[O-])o1 | 168.8
CCOc1cccc(-c2cc(C(=O)N3N=C(C)CC3(O)C(F)F)c3ccccc3n2)c1 (centres undefined) | 5.6
Cc1ccnc(SCc2cc(=O)c(OC(=O)c3ccccc3)co2)n1 | 427.8*
O=C(NNS(=O)(=O)c1ccc(Cl)cc1)c1cc(-c2ccccc2)nc2ccccc12 | -7.1
COc1ccc(CNC(=O)c2ccccc2SC)cc1 | 258.8
CCn1cc(C(=O)N(CCC(C)C)c2c(N)n(Cc3ccccc3)c(=O)[nH]c2=O)c(=O)c2ccc(C)nc21 | 7.3
CCOC(=O)Nc1sc(C)c(C)c1C(=O)OCC | 0.0
